# Calls of active or inactive are those of the source. The rule behind the calls is not given here.
# What was measured:
# Medulloblastoma cell [1] = assay: Antiproliferative activity against mouse Ptch+/- p53-/- medulloblastoma cells assessed as reduction in cell proliferation after 72 hrs by MTS assay; assay type: functional, cell-based
# In short: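 Tumor cells obtained from ptch+/−;p53−/− medulloblastoma allografts by mechanical mincing and collagenase digestion. Cultured in Neurobasal A with B-27, EGF 20 ng/mL, bFGF 20 ng/mL, nonessential amino acids and N-acetylcysteine 60 μg/mL. Exposed to compounds for 72 h, then proliferation read by MTS assay. Data given as mean ± SD.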
# Mus musculus [2] = organism: Mus musculus; assay: Inhibition of hedgehog signaling pathway in mouse NIH/3T3 cells hoarboring Gli2 plasmid assessed as reduction in ectopic expression of Gli2 protein at 50 to 1000 nM by immunoblot analysis; assay type: cell-based
# Mus musculus [3] = organism: Mus musculus; assay: Inhibition of hedgehog signaling pathway in mouse NIH/3T3 cells assessed as reduction in edogenous expression of Gli1 protein by immunoblot analysis; assay type: cell-based
# In short: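 NIH-3T3 cells cultured in 10% FBS were exposed to compound at various concentrations for 24 h. Endogenous Gli1 and Gli2 detected by Western blot.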
# Homo sapiens [4] = organism: Homo sapiens; assay: Inhibition of TNFalpha-induced NFkappaB activation in HEK293 cells at 1 uM after 24 hrs by dual luciferase reporter gene assay; assay type: cell-based
# In short: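 HEK293 cells carrying NF-κB firefly reporter plus Renilla, stimulated with TNF-α and treated for 24 h. Cells lysed for dual luciferase assay, firefly signal normalized to Renilla. Data given as mean ± SD.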
# Medulloblastoma cell [5] = assay: Induction of apoptosis in mouse Ptch+/- p53-/- medulloblastoma cells implanted in athymic nude mouse at 25 to 50 mg/kg, ip bid for 15 consecutive days by TUNEL assay; assay type: functional, organism-based
# In short: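 Apoptosis in subcutaneous ptch+/−;p53−/− medulloblastoma allografts in nude mice (n = 5), dosed ip twice daily for 15 days. Tumor sections stained by TUNEL and apoptotic cells imaged at 60×.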
# Mus musculus [6] = organism: Mus musculus; assay: Inhibition of hedgehog signaling pathway in mouse Light2 cells harboring Smo W535L mutant after 36 hrs by Gli luciferase activity; assay type: cell-based
# In short: (§1)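 Light II cells (NIH-3T3 stably carrying Gli-responsive firefly luciferase and Renilla vector) transfected with wild-type, D473H or W535L Smo plasmid. Exposed to compound for 36 h, then dual luciferase assay with firefly/Renilla normalization. IC50 derived and given as mean ± SD.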
# Homo sapiens [7] = organism: Homo sapiens; assay: Inhibition of PGE2-stimulated TCF/LEF activity in human LS174T cells at 1 uM measured after 6 hrs by dual luciferase reporter gene assay; assay type: cell-based
# In short: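 LS174T cells carrying TCF/LEF reporter, stimulated with PGE2 and treated for 6 h. Dual luciferase read-out, firefly normalized to Renilla. Data given as mean ± SD.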
# Mus musculus [8] = organism: Mus musculus; assay: Inhibition of hedgehog signaling pathway in mouse NIH/3T3 cells assessed as downregulation of Shh-induced Gli1 mRNA expression levels at 300 nM after 36 hrs by RT-qPCR analysis; assay type: cell-based
# In short: (§2)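 NIH-3T3 or C3H10T1/2 cells treated as indicated for 36 h, then collected for RT-qPCR of Gli1 and ptch1 mRNA. Data given as mean ± SD.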
# Mus musculus [9] = organism: Mus musculus; assay: Inhibition of hedgehog signaling pathway in mouse Light2 cells in Shh conditioned medium by Gli-luciferase reporter gene assay; assay type: cell-based
# In short: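 Light II cells (NIH-3T3 stably transfected with Gli-responsive firefly luciferase and Renilla expression vector) stimulated with ShhN conditioned medium. This medium was collected from ShhN-transfected HEK293 cells kept in 0.1% FBS. Firefly luciferase normalized to Renilla. IC50 given as mean ± SD (nM) from three separate experiments.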
# Mus musculus [10] = assay: Downregulation of Gli1 mRNA expression level in athymic nude mouse implanted with mouse Ptch+/- p53-/- medulloblastoma cells at 25 to 50 mg/kg, ip bid for 15 consecutive days measured after 4 hrs of last dosage by RT-qPCR analysis; assay type: functional, organism-based
# In short: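 Same allograft model (n = 5), dosed ip twice daily for 15 days in 0.5% methylcellulose/0.2% Tween-80 suspension. Tumors harvested 4 h after the last dose. Gli1 and ptch1 mRNA quantified by RT-qPCR. Data given as mean ± SD.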
# Mus musculus [11] = organism: Mus musculus; assay: Inhibition of hedgehog signaling pathway in mouse Light2 cells harboring Smo D473H mutant after 36 hrs by Gli luciferase activity; assay type: cell-based; in short: as §1
# Mus musculus [12] = organism: Mus musculus; assay: Inhibition of hedgehog signaling pathway in mouse NIH/3T3 cells assessed as downregulation of Shh-induced ptch1 mRNA expression levels at 300 nM after 36 hrs by RT-qPCR analysis; assay type: cell-based; in short: as §2
# [13] = molecular target: Bromodomain-containing protein 4 (Homo sapiens) (UniProt O60885); assay: Inhibition of BRD4 (unknown origin) at 10 uM
# Mus musculus [14] = organism: Mus musculus; assay: Inhibition of hedgehog signaling pathway in mouse C3H10T1/2 cells assessed as downregulation of Shh-induced ptch1 mRNA expression levels at 300 nM after 36 hrs by RT-qPCR analysis; assay type: cell-based; in short: as §2
# Mus musculus [15] = organism: Mus musculus; assay: Inhibition of hedgehog signaling pathway in mouse Light2 cells harboring wild type Smo after 36 hrs by Gli luciferase activity; assay type: cell-based; in short: as §1
# Mus musculus [16] = organism: Mus musculus; assay: Inhibition of hedgehog signaling pathway in mouse Ptch+/- p53-/- medulloblastoma cells assessed as reduction in GLI1 mRNA expression at 3 uM by RT-qPCR analysis
# In short: (§3)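 ptch+/−;p53−/− medulloblastoma cells kept in Neurobasal A/B-27 medium with EGF and bFGF, then treated. Gli1 and ptch1 mRNA measured by RT-qPCR. Data given as mean ± SD.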
# Mus musculus [17] = organism: Mus musculus; assay: Inhibition of hedgehog signaling pathway in mouse Shh Light2 cells harboring Gli2 plasmid assessed as reduction in Gli2-mediated transcriptional activity by luciferase reporter gene assay; assay type: cell-based
# Mus musculus [18] = organism: Mus musculus; assay: Inhibition of hedgehog signaling pathway in mouse Ptch+/- p53-/- medulloblastoma cells assessed as reduction in ptch1 mRNA expression at 3 uM by RT-qPCR analysis; in short: as §3
# Mus musculus [19] = organism: Mus musculus; assay: Inhibition of hedgehog signaling pathway in mouse Shh Light2 cells harboring Gli1 plasmid assessed as reduction in Gli1-mediated transcriptional activity by luciferase reporter gene assay; assay type: cell-based
# Mus musculus [20] = organism: Mus musculus; assay: Inhibition of hedgehog signaling pathway in mouse NIH/3T3 cells hoarboring Gli1 plasmid assessed as reduction in ectopic expression of Gli1 protein at 50 to 1000 nM by immunoblot analysis; assay type: cell-based
# Mus musculus [21] = organism: Mus musculus; assay: Inhibition of hedgehog signaling pathway in mouse Light2 cells in Shh conditioned medium at 1 uM by Gli-luciferase reporter gene assay relative to control; assay type: cell-based
compound,measurement,setting,value
COc1ccc(CN2C[C@@H]3CN(S(=O)(=O)c4ccc(Cl)cc4)CC[C@@H]3Oc3c(NC(=O)C4CC4)cccc3C2=O)cc1 (racemic),Activity,Medulloblastoma cell [1],Dose-dependent effect
same,inhibition,Mus musculus [2],Active
same,inhibition,Mus musculus [3],Dose-dependent effect
same,inhibition,Homo sapiens [4],inactive
same,Activity,Medulloblastoma cell [5],Active
same,inhibition,Mus musculus [6],Dose-dependent effect
same,inhibition,Homo sapiens [7],Active
same,inhibition,Mus musculus [8],Active
same,inhibition,Mus musculus [9],Dose-dependent effect
same,Activity,Mus musculus [10],Active
same,inhibition,Mus musculus [11],Dose-dependent effect
same,inhibition,Mus musculus [12],Active
same,inhibition,[13],inactive
same,inhibition,Mus musculus [14],Active
same,inhibition,Mus musculus [15],Dose-dependent effect
same,inhibition,Mus musculus [16],Active
same,inhibition,Mus musculus [17],Dose-dependent effect
same,inhibition,Mus musculus [18],Active
same,inhibition,Mus musculus [19],Dose-dependent effect
same,inhibition,Mus musculus [20],Active
same,inhibition,Mus musculus [21],97%
